These results are taken from PubChem BioAssay.

Test [1] can be described thus: Her2 expression decrease, cell viability multiplex – SKBR3 breast tumor cells, AlphaScreen, ATP viability, primary screen (AID 461;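 active means Her2 level under about 52% in both replicate screens, with viability over 70% of control, limit read from the data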;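 on Her2 level: lower value means less Her2 protein in the cells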;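 on viability: percent of carrier control wells set as 100% viability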). The following applies: SKBR3 Her2 protein level, 18-24 h, measured here: SKBR3 viability, ATP luminescence, at 10 µM. For orientation: In Alpha technology, singlet oxygen from a donor bead excites a nearby acceptor bead.
The target of test [2] is Receptor tyrosine-protein kinase erbB-2 (Homo sapiens) (UniProt P04626). The test is described as above. The following applies: 18-24 h, at 10 µM, stronger effect = lower value.
The nature of test [3]: reduced viability of SK-BR-3 breast cancer cells – cell-based, 24 h, human, pilot screen (AID 572).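 Further: compound exposure lasted between 18 and 24 h rather than exactly 24 h; 100% = carrier-treated control wells.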 The following applies: SK-BR-3 viability, CellTiter-Glo luminescence, at 10 µM, stronger effect = lower value.
Test [4] in a line: HUVEC growth inhibition – cell-based, human, primary screen (AID 575;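 active means viability at or below 30% in both replicate assays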;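 further: 100% = median of untreated cell wells with 0.1% DMSO on each plate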). The following applies: HUVEC proliferation, CellTiter-Glo luminescence, 72 h; at 10 µM; stronger effect = lower value. In a few lines: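 System – primary HUVEC, no more than 12 passages · Medium – Low-serum (2% FBS) EBM, supplemented · Times – 72 h exposure, 37 °C, 5% CO2, 30 min RT equilibration · Measured by – luminescent ATP assay · Read-out – % viability relative to median vehicle-well signal on each plate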
For orientation: ATP-based viability assays read luminescence as a measure of living cells.

A short description of test [5]: H69AR cell proliferation blockers – human, duplicate replicates, primary screen (AID 580;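 active means viability at or under a set limit in both replicates, limit being median viability minus 3 SD, cut at about 48% in these data, passing the limit was not always enough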;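 further: 100% = mean luminescence of untreated wells and 0% = no signal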). The following applies: H69AR lung tumor cells viability, ATP luminescence, 72 h; at 10 µM; stronger effect = lower value.
Test [6] in a line: MRP1 drug-resistance reversers in H69AR cells – cell-based, doxorubicin co-treatment, pilot screen (AID 601;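 active means viability loss from added drug above about 55%, and viability with drug at most 40%, in both replicates, limit read from the data, passing the limit was not always enough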). To be noted: CellTiter-Glo, 72 h, at 10 µM; for differential viability (reversal): stronger effect = higher value.
Test [7] can be described thus: yeast transport mutant growth inhibition pilot in 384-well plates, post-Golgi transport modulator project (AID 636; in the data active means inhibition above about 31%). The following applies: absorbance 615 nm, about 18 h, stronger effect = higher value.
Test [8] can be described thus: growth suppression of yeast trafficking mutant, preliminary HTS, modulators of trafficking downstream of Golgi apparatus project, 1536-format plate, OD 615 nm (AID 637; in the data active means inhibition above about 30%). The following applies: yeast transport mutant growth, absorbance 615 nm, 18 h; stronger effect = higher value.
[9] abbreviates: H69AR cells + 2 uM doxorubicin, measured here: viability with 2 uM doxorubicin, stronger effect = lower value.
Where [10] appears, read: H69AR cells, compound alone cytotoxicity.

Activity calls are given as the source filed them.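 How the source made its calls, unless noted: active means viability at or below 10% of carrier control in both of two separate runs; inconclusive means viability at or below 10% in only one of the two runs; inactive means the rest.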

Chain of Receptor tyrosine-protein kinase erbB-2 (Homo sapiens) (P04626 whole entry, looked up): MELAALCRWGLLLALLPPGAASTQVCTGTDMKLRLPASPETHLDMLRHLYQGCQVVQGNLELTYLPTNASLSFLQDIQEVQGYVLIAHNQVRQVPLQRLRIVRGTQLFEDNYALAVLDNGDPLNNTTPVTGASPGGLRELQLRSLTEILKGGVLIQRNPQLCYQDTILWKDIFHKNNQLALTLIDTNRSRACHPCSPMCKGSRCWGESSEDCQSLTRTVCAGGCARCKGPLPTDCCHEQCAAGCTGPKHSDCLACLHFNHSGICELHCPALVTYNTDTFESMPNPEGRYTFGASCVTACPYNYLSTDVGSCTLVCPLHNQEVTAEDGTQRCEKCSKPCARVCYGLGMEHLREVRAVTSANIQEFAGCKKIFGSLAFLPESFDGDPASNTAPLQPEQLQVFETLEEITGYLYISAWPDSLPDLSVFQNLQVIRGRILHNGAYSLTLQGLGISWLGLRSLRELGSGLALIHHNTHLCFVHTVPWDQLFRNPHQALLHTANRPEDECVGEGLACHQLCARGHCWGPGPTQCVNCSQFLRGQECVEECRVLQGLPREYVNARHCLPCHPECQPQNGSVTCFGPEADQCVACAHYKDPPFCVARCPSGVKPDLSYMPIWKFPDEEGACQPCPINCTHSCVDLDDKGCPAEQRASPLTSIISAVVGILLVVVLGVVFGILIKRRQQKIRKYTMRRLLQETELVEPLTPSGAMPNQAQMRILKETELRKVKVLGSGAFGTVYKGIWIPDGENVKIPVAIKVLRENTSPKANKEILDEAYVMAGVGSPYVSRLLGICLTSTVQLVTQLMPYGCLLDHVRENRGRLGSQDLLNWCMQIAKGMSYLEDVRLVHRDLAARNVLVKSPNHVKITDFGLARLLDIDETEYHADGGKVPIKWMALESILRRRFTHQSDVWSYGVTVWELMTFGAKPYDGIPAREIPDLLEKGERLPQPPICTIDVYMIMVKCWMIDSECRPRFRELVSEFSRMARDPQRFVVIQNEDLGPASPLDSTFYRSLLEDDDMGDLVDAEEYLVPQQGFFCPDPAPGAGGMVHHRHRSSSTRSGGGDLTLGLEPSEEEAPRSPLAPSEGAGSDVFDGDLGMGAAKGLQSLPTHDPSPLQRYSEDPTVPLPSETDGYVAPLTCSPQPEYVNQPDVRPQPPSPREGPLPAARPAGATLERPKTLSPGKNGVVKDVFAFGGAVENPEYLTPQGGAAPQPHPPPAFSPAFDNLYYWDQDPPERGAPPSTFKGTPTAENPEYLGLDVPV

One may read the viability as a read-out of living cells in per cent, often relative to untreated cells. A word on the inhibition: it is the change of the read-out against control, counted positive when it falls. On to `CCOC(=O)COc1ccc(C2NC(C(=O)O)CS2)cc1` (stereo not given), for which the viability in test [1] was 94.5%; in test [3], 94.5% (inactive); in test [4], 83.4% (inactive); in test [5] it was 102% (inactive); in test [6] (setting [9]) it was 96.3%; in test [6] (setting [10]) it was 102%. Also, in test [2], the Her2 level is 102% (inactive). Further, in test [6] (H69AR cells + 2 uM doxorubicin), the differential viability (reversal) was 5.91% (inactive). The inhibition is -3.03% (inactive) in test [7] and -7.5% (inactive) in test [8].

Take `COc1ccccc1-n1c(C)nnc1SCC(N)=O`: the viability in test [1] is 127%; in test [3], 127% (inactive); in test [4], 101% (inactive); in test [5], 91.6% (inactive); in test [6] (setting [9]), 77.7%; in test [6] (setting [10]), 91.6%. For the same molecule, in test [2], the Her2 level is 113% (inactive). Further, in test [6] (H69AR cells + 2 uM doxorubicin), the differential viability (reversal) was 13.9% (inactive). In addition, the inhibition in test [7] was -5.33% (inactive); in test [8], -0.65% (inactive).

Regarding `O=c1[nH]c(CN2CCN(Cc3ccccc3)CC2)nc2sc3c(c12)CCC3`, the viability in test [1] is 96%; in test [3], 96% (inactive); in test [4], 98.9% (inactive); in test [5], 87.9% (inactive); in test [6] (setting [9]) it was 87.3%; in test [6] (setting [10]), 87.9%. The Her2 level in test [2] is 87.5% (inactive). In test [6] (H69AR cells + 2 uM doxorubicin), the differential viability (reversal) was 0.67% (inactive). Further, the inhibition in test [7] was -4.86% (inactive); in test [8] it was 2.06% (inactive).

With `Cn1c(-c2ccccc2)c(CCO)c2ccccc21`, the viability was 97% in test [1]; 97% (inactive) in test [3]; 114% (inactive) in test [4]; 94.7% (inactive) in test [5]; 97.4% in test [6] (setting [9]); 94.7% in test [6] (setting [10]). The Her2 level in test [2] is 78.5% (inactive). In test [6] (H69AR cells + 2 uM doxorubicin), the differential viability (reversal) was -2.71% (inactive). Also, the values for the inhibition in test [7] and in test [8] were -0.79% (inactive) and -2.9% (inactive), respectively.

Turning to `Nn1c(SCC(=O)Nc2ccc3c(c2)OCO3)nnc1C1CC1`, the viability is 102% in test [1]; 102% (inactive) in test [3]; 105% (inactive) in test [4]; 94.2% (inactive) in test [5]; 92.2% in test [6] (setting [9]); 94.2% in test [6] (setting [10]). Moreover, the Her2 level in test [2] is 78.5% (inactive). Besides, in test [6] (H69AR cells + 2 uM doxorubicin), the differential viability (reversal) was 2% (inactive). The inhibition in test [7] is -5.41% (inactive); in test [8], 8.25% (inactive).

On to `O=C(NCc1cccnc1)c1ccc2c(c1)OCO2`, for which the viability in test [1] is 74%; in test [3], 74% (inactive); in test [4] it was 105% (inactive); in test [5], 89.7% (inactive); in test [6] (setting [9]) it was 107%; in test [6] (setting [10]), 89.7%. Moreover, the Her2 level in test [2] was 102% (inactive). Moreover, the differential viability (reversal) in test [6] (H69AR cells + 2 uM doxorubicin) was -16.9% (inactive). Further, the inhibition in test [7] is -1.35% (inactive); in test [8], -9.18% (inactive).

Consider `CN(C)S(=O)(=O)c1ccc(C(=O)Nc2ccccc2C(=O)O)cc1`, for which the viability was 102% in test [1]; 102% (inactive) in test [3]; 102% (inactive) in test [4]; 94.6% (inactive) in test [5]; 95.7% in test [6] (setting [9]); 94.6% in test [6] (setting [10]). The Her2 level in test [2] was 88.5% (inactive). Further, in test [6] (H69AR cells + 2 uM doxorubicin), the differential viability (reversal) was -1.06% (inactive). Besides, the inhibition in test [7] was -3.03% (inactive); in test [8], -3.17% (inactive).

For `CC(C)(C)n1nc2c(c1NC(=O)COc1ccc(Cl)cc1)CSC2`, the viability in test [1] is 97.5%; in test [3], 97.5% (inactive); in test [4] it was 80.5% (inactive); in test [5] it was 91.4% (inactive); in test [6] (setting [9]) it was 102%; in test [6] (setting [10]) it was 91.4%. Also, the Her2 level in test [2] is 79.5% (inactive). Besides, in test [6] (H69AR cells + 2 uM doxorubicin), the differential viability (reversal) was -10.3% (inactive). In addition, the values for the inhibition in test [7] and in test [8] were -5% (inactive) and -0.16% (inactive), respectively.

Turning to `O=C(CSc1nnnn1Cc1ccccc1)Nc1ccc2c(c1)OCO2`, the viability was 114% in test [1]; 114% (inactive) in test [3]; 90.3% (inactive) in test [4]; 108% (inactive) in test [5]; 89.5% in test [6] (setting [9]); 108% in test [6] (setting [10]). The Her2 level in test [2] was 108% (inactive). Also, the differential viability (reversal) in test [6] (H69AR cells + 2 uM doxorubicin) was 18.2% (inactive). For the same molecule, the inhibition in test [7] was -5.54% (inactive); in test [8] it was -3.17% (inactive).

Take `COc1cccc(NC(=O)Nc2cccs2)c1`: the viability in test [1] was 93%; in test [3], 93% (inactive); in test [4], 75% (inactive); in test [5] it was 79.5% (inactive); in test [6] (setting [9]), 78.1%; in test [6] (setting [10]), 79.5%. Further, the Her2 level in test [2] is 79% (inactive). Further, the differential viability (reversal) in test [6] (H69AR cells + 2 uM doxorubicin) was 1.41% (inactive). For the same molecule, the inhibition is -6.53% (inactive) in test [7] and -2.3% (inactive) in test [8].

Regarding `CCN(Cc1nc2ccccc2c(=O)[nH]1)Cc1cc(=O)oc2cc(C)c(C)cc12`, the viability in test [1] is 107%; in test [3] it was 107% (inactive); in test [4], 63% (inactive); in test [5] it was 62.9% (inactive); in test [6] (setting [9]) it was 42%; in test [6] (setting [10]) it was 62.9%. Further, in test [2], the Her2 level is 102% (inactive). Further, the differential viability (reversal) in test [6] (H69AR cells + 2 uM doxorubicin) was 21% (inactive). For the same molecule, the inhibition was -4.68% (inactive) in test [7] and -1.67% (inactive) in test [8].

With `c1cc(CNc2ccc3c(c2)OCO3)ccn1`, the viability in test [1] is 80%; in test [3], 80% (inactive); in test [4], 70.7% (inactive); in test [5], 90% (inactive); in test [6] (setting [9]), 103%; in test [6] (setting [10]), 90%. The Her2 level in test [2] was 92% (inactive). Besides, the differential viability (reversal) in test [6] (H69AR cells + 2 uM doxorubicin) is -12.5% (inactive). The inhibition in test [7] was -5.81% (inactive); in test [8], -2.13% (inactive).

With `O=C(Nc1ccccc1)N(CCN1CCOCC1)Cc1ccccc1F`, the viability in test [1] is 106%; in test [3], 106% (inactive); in test [4], 92.2% (inactive); in test [5], 92.3% (inactive); in test [6] (setting [9]), 108%; in test [6] (setting [10]), 92.3%. Also, in test [2], the Her2 level is 103% (inactive). In addition, the differential viability (reversal) in test [6] (H69AR cells + 2 uM doxorubicin) was -16% (inactive). For the same molecule, the inhibition is 2.11% (inactive) in test [7] and 1.64% (inactive) in test [8].

As for `CCC(C)OC(=O)n1ccc(C(=O)Nc2nccs2)n1` (stereo not given), the viability in test [1] was 106%; in test [3], 106% (inactive); in test [4], 91.4% (inactive); in test [5], 91.4% (inactive); in test [6] (setting [9]) it was 95.6%; in test [6] (setting [10]) it was 91.4%. Moreover, in test [2], the Her2 level is 84% (inactive). Also, the differential viability (reversal) in test [6] (H69AR cells + 2 uM doxorubicin) is -4.24% (inactive). Besides, the inhibition was 0.53% (inactive) in test [7] and -4.19% (inactive) in test [8].

`CCOC(=O)c1c(C)n(C)c2ccc(OC)c(NC(=O)CCN3CCSCC3)c12`: the viability in test [1] was 122%; in test [3] it was 122% (inactive); in test [4] it was 96.7% (inactive); in test [5], 83.5% (inactive); in test [6] (setting [9]) it was 85.1%; in test [6] (setting [10]), 83.5%. Besides, the Her2 level in test [2] is 91.5% (inactive). Moreover, the differential viability (reversal) in test [6] (H69AR cells + 2 uM doxorubicin) is -1.65% (inactive). Moreover, the inhibition in test [7] is -2.89% (inactive); in test [8] it was -2.74% (inactive).

In the case of `Cc1ccc(Oc2ccc(-c3nc(N)nc(N)n3)cc2)cc1`, the viability in test [1] was 112%; in test [3], 112% (inactive); in test [4], 76.6% (inactive); in test [5], 108% (inactive); in test [6] (setting [9]), 84.8%; in test [6] (setting [10]) it was 108%. Further, the Her2 level in test [2] is 82% (inactive). Further, the differential viability (reversal) in test [6] (H69AR cells + 2 uM doxorubicin) is 23.1% (inactive). For the same molecule, the results for the inhibition in test [7] and in test [8] were -5.33% (inactive) and 2.1% (inactive), respectively.
